In brackets after ≈: the same amount, converted by molar mass. Activity calls are given as the source filed them. No cut-off for these calls is given here.
Key:
[1] = Cytotoxicity against human HepG2 cells assessed as reduction in cell viability after 2 days by Celltiter-Glo reagent based assay; conditions: read-out: LD50
Method in brief: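 HepG2 cells in DMEM with 10% FBS, pyruvate, glutamine and nonessential amino acids. Seeded at 3000 cells/well and exposed 2 days to compound or vehicle (≤1% DMSO final). Reported as LD50.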

[2] = test system: Mycobacterium tuberculosis; test: Bactericidal activity against wild-type non-replicating Mycobacterium tuberculosis H37Rv multi-stress model at 0.1 to 100 ug/ml incubated for 7 days measured at OD580 = 0.01 by charcoal agar resazurin assay; assay type: functional, organism-based
[3] = Stability in pH 7.4 phosphate buffer solution assessed as parent compound remaining at 5 to 50 ug/ml at 37 degC measured every 12 hrs up to 144 hrs by LC-MS analysis; assay type: physicochemical
Method in brief: (§1)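 Compound at 50 μg/mL in cell-free PBS pH 7.4, or nonreplicating medium pH 5.0 (BSA, tyloxapol, lysine, pantothenate omitted) with or without 0.5 mM NaNO2. Poorly soluble compounds at 5 μg/mL in 50:50 acetonitrile mixtures, pH readjusted to 5.0.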

[4] = Stability in pH 5 non-replicating medium assessed as parent compound remaining at 5 to 50 ug/ml at 37 degC measured every 12 hrs up to 144 hrs by LC-MS analysis; assay type: physicochemical; conditions: buffer; method in brief: as §1
[5] = Stability in pH 5 non-replicating medium containing 0.5 mM NaNO2 assessed as parent compound remaining at 5 to 50 ug/ml at 37 degC measured every 12 hrs up to 144 hrs by LC-MS analysis; assay type: physicochemical; conditions: buffer; method in brief: as §1
[6] = test system: Mycobacterium tuberculosis; test: Bactericidal activity against wild-type replicating Mycobacterium tuberculosis H37Rv assessed as reduction in CFU in presence of beta-lactamase inhibitor clavulanate; assay type: functional, organism-based

Row | Compound | CC50 at 48 h [1] [µg/mL] | further results
1 | CCCc1noc(C2=C(C)CS[C@@H]3[C@H](NC(=O)COc4ccc(Cl)cc4)C(=O)N23)n1 | 64.3 (≈ 143 µM) | Activity [2]: Active
2 | CCCCOC(=O)C1=C(C)CS[C@@H]2[C@H](NC(=O)COc3ccc(Cl)cc3)C(=O)N12 | > 100 | 
3 | CCOC(=O)C1=C(C)CS[C@@H]2[C@H](NC(=O)CCc3ccccc3)C(=O)N12 | > 100 | 
4 | CC1=C(c2nc(C)no2)N2C(=O)[C@@H](NC(=O)Cc3ccc(Cl)cc3)[C@H]2SC1 | > 100 | 
5 | CC1=C(C(=O)O)N2C(=O)[C@@H](NC(=O)CCc3ccc(Br)cc3)[C@H]2SC1 | > 100 | 
6 | COc1ccc(CCC(=O)N[C@@H]2C(=O)N3C(c4nc(C)no4)=C(C)CS[C@H]23)cc1 | > 100 | 
7 | CCCOC(=O)C1=C(C)CS[C@@H]2[C@H](NC(=O)CCc3ccccc3)C(=O)N12 | > 100 | 
8 | CCOC(=O)C1=C(C)CS[C@@H]2[C@H](NC(=O)COc3ccc(OC)cc3)C(=O)N12 | > 100 | 
9 | CCCCOc1ccc(CCC(=O)N[C@@H]2C(=O)N3C(c4nc(CCC)no4)=C(C)CS[C@H]23)cc1 | > 100 | 
10 | CCCc1noc(C2=C(C)CS[C@@H]3[C@H](NC(=O)Cc4ccccc4)C(=O)N23)n1 | > 100 | 
11 | CCCCOC(=O)C1C(C)=CS[C@@H]2[C@H](NC(=O)COc3ccccc3)C(=O)N12 (some centres undefined) | 61.8 (≈ 153 µM) | 
12 | COc1ccc(OCC(=O)N[C@@H]2C(=O)N3C(C(=O)OCc4ccccc4)=C(C)CS[C@H]23)cc1 | > 100 | 
13 | CCCCOC(=O)C1=C(C)CS[C@@H]2[C@H](NC(=O)CCc3ccccc3)C(=O)N12 | > 100 | Activity [2]: Active
14 | CCCOC(=O)C1C(C)=CS[C@@H]2[C@H](NC(=O)CCc3ccc(OC)cc3)C(=O)N12 (some centres undefined) | > 100 | 
15 | CC1=C(c2nc(C)no2)N2C(=O)[C@@H](NC(=O)COc3ccc(Cl)cc3)[C@H]2SC1 | 19.5 (≈ 46.4 µM) | Activity [2]: Active
16 | CCCc1noc(C2=C(C)CS[C@@H]3[C@H](NC(=O)CCc4ccc(Cl)cc4)C(=O)N23)n1 | > 100 | 
17 | CC1=C(c2nc(C)no2)N2C(=O)[C@@H](NC(=O)Cc3ccccc3)[C@H]2SC1 | > 100 | 
18 | C#CCOC(=O)C1=C(C)CS[C@@H]2[C@H](NC(=O)COc3ccc(Cl)cc3)C(=O)N12 | 63.4 (≈ 151 µM) | 
19 | CCCCOC(=O)C1=C(C)CS[C@@H]2[C@H](NC(=O)CCc3ccc(Cl)cc3)C(=O)N12 | > 100 | 
20 | CCCc1noc(C2=C(C)CS[C@@H]3[C@H](NC(=O)Cc4ccc(Cl)cc4)C(=O)N23)n1 | 20.6 (≈ 47.6 µM) | 
21 | CCOC(=O)C1=C(C)CS[C@@H]2[C@H](NC(=O)CCc3ccc(OC)cc3)C(=O)N12 | > 100 | Activity [2]: Active
22 | C#CCNC(=O)C1=C(C)CS[C@@H]2[C@H](NC(=O)COc3ccccc3)C(=O)N12 | > 100 | 

Row | Compound | CC50 at 48 h [1] [µg/mL] | further results
23 | CCOC(=O)C1=C(C)CS[C@@H]2[C@H](NC(=O)COc3ccc(Cl)cc3)C(=O)N12 | 41 (≈ 99.8 µM) | 
24 | CCCc1noc(C2=C(C)CS[C@@H]3[C@H](NC(=O)Cc4ccc(OC)cc4)C(=O)N23)n1 | 72.4 (≈ 169 µM) | 
25 | C=CC1=C(C(=O)O)N2C(=O)[C@@H](NC(=O)/C(=N\O)c3csc(N)n3)[C@H]2SC1 | > 100 | 
26 | CCOC(=O)C1=C(C)CS[C@@H]2[C@H](NC(=O)COc3ccccc3)C(=O)N12 | > 100 | 
27 | CCCc1noc(C2=C(C)CS[C@@H]3[C@H](NC(=O)CCc4ccc(F)cc4)C(=O)N23)n1 | > 100 | 
28 | COC(=O)C1=C(C)CS[C@@H]2[C@H](NC(=O)CCc3ccc(OC)cc3)C(=O)N12 | > 100 | 
29 | CC1=C(c2nc(C)no2)N2C(=O)[C@@H](NC(=O)Cc3ccc(Cl)c(Cl)c3)[C@H]2SC1 | 18.9 (≈ 42.9 µM) | 
30 | COC(=O)C1=C(C)CS[C@@H]2[C@H](NC(=O)CCc3ccccc3)C(=O)N12 | > 100 | 
31 | CCCc1noc(C2=C(C)CS[C@@H]3[C@H](NC(=O)CCc4ccccc4Cl)C(=O)N23)n1 | > 100 | 
32 | CCCN[C@@H]1C(=O)N2C(C(=O)OCCC)=C(C)CS[C@H]12 | > 100 | Stability [3]: 100%; Stability [4]: 100%; Stability [5]: 40%; Activity [6]: inactive
33 | COC(=O)C1=C(C)CS[C@@H]2[C@H](NC(=O)[C@@H](c3ccccc3)N(C)C)C(=O)N12 | > 100 | 
34 | CCSC(=O)N[C@@H]1C(=O)N2C(c3nc(C)no3)=C(C)CS[C@H]12 | > 100 | 
35 | CC1=C(C(=O)O)N2C(=O)[C@@H](NC(=O)c3ccc(Cl)cc3)[C@H]2SC1 | > 100 | 
36 | CCCOC(=O)C1=C(C)CS[C@@H]2[C@H](NC(=O)COc3ccc(Cl)cc3)C(=O)N12 | 49.2 (≈ 116 µM) | 
37 | C#CCOC(=O)C1=C(C)CS[C@@H]2[C@H](NC(=O)CCc3ccc(Cl)cc3)C(=O)N12 | > 100 | 
38 | COC(=O)C1=C(C)CS[C@@H]2[C@H](NC(=O)COc3ccc(Cl)cc3)C(=O)N12 | > 100 | 
39 | CCCCOC(=O)C1=C(C)CS[C@@H]2[C@H](NC(=O)CCc3ccc(OC)cc3)C(=O)N12 | > 100 | 
40 | CC1=C(c2nc(C)no2)N2C(=O)[C@@H](NC(=O)Cc3ccc(C)cc3)[C@H]2SC1 | > 100 | 
41 | CC1=CS[C@@H]2[C@H](NC(=O)COc3ccccc3)C(=O)N2[C@H]1CO | > 100 | 
42 | CCCOC(=O)C1=C(C)CS[C@@H]2[C@H](NC(=O)[C@H](N)c3ccccc3)C(=O)N12 | > 100 | 
43 | CC1=C(C(=O)O)N2C(=O)[C@@H](NC(=O)Cc3ccc(Cl)cc3)[C@H]2SC1 | > 100 | 
44 | CC1=C(c2nc(C)no2)N2C(=O)[C@@H](NC(=O)[C@H](N)c3ccccc3)[C@H]2SC1 | > 100 | 

Row | Compound | CC50 at 48 h [1] [µg/mL] | further results
45 | CCCOC(=O)C1=C(C)CS[C@@H]2[C@H](NC(=O)CCc3ccc(OC)cc3)C(=O)N12 | > 100 | 
46 | CC1=C(c2nc(C)no2)N2C(=O)[C@@H](NC(=O)OC(C)(C)C)[C@H]2SC1 | > 100 | 
47 | CCCc1noc(C2=C(C)CS[C@@H]3[C@H](NC(=O)Cc4ccc(C)cc4)C(=O)N23)n1 | > 100 | 
48 | COc1ccc(CC(=O)N[C@@H]2C(=O)N3C(c4nc(C)no4)=C(C)CS[C@H]23)cc1 | > 100 | 
49 | COC(=O)C1=C(C)CS[C@@H]2[C@H](NC(=O)COc3ccccc3)C(=O)N12 | > 100 | 
50 | CCCc1noc(C2=C(C)CS[C@@H]3[C@H](NC(=O)CCc4ccc(C)cc4)C(=O)N23)n1 | > 100 | 
51 | CCCOC(=O)N[C@@H]1C(=O)N2C(C(=O)OCCC)=C(C)CS[C@H]12 | > 100 | Stability [3]: 80%; Stability [4]: 100%; Stability [5]: 100%; Activity [6]: inactive
52 | CCCc1noc(C2=C(C)CS[C@@H]3[C@H](NC(=O)CCc4ccc(OC)cc4)C(=O)N23)n1 | > 100 | Activity [2]: Active
53 | CCCOC(=O)C1=C(C)CS[C@@H]2[C@H](NC(=O)COc3ccc(OC)cc3)C(=O)N12 | > 100 | 
54 | CC1=C(c2nc(C)no2)N2C(=O)[C@@H](NC(=O)OCC(C)(C)C)[C@H]2SC1 | > 100 | 
55 | CC(=O)OCC1=C(C(=O)O)N2C(=O)[C@@H](NC(=O)Cc3cccs3)[C@H]2SC1 [CEPHALOTHIN] | > 100 | 
56 | CC1=C(C(=O)OCc2ccccc2)N2C(=O)[C@@H](NC(=O)COc3ccc(Cl)cc3)[C@H]2SC1 | > 100 | 
57 | CCCc1noc(C2=C(C)CS[C@@H]3[C@H](NC(=O)c4ccc(Cl)cc4)C(=O)N23)n1 | > 100 | Activity [2]: Active
58 | CCCCOc1ccc(CCC(=O)N[C@@H]2C(=O)N3C(c4nc(C)no4)=C(C)CS[C@H]23)cc1 | 74.4 (≈ 163 µM) | 
59 | COC(=O)C1=C(C)CS[C@@H]2[C@H](NC(=O)COc3ccc(OC)cc3)C(=O)N12 | > 100 | 
60 | COc1ccc(CCC(=O)N[C@@H]2C(=O)N3C(C(=O)OCc4ccccc4)=C(C)CS[C@H]23)cc1 | > 100 | 
61 | COC(=O)C1=C(C)CS[C@@H]2[C@H](NC(=O)[C@H](N)c3ccccc3)C(=O)N12 | > 100 | 
62 | CC1=C(c2nc(C)no2)N2C(=O)[C@@H](NC(=O)OCC(Cl)(Cl)Cl)[C@H]2SC1 | > 100 | Activity [2]: Active
63 | CCCCOC(=O)C1=C(C)CS[C@@H]2[C@H](NC(=O)COc3ccc(OC)cc3)C(=O)N12 | > 100 | 
64 | C#CCOC(=O)C1=C(C)CS[C@@H]2[C@H](NC(=O)CCc3ccccc3)C(=O)N12 | > 100 | 
